Test results as given in ChEMBL document CHEMBL5550188, “Detection of a Mitochondrial Fragmentation and Integrated Stress Response Using the Cell Painting Assay” (2024).
Calls of active or inactive are those of the source. The calls are words filed in the database; no cut-off is given here.

What was measured:
[1] = test system: U2OS; experiment: Induction of integrated stress response in human U2OS cells assessed as increase ATF4 level at 50 uM incubated for 24 hrs by Western blot analysis; assay type: functional, cell-based
In short: (§1)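 U-2OS grown to 80% confluence in 6-well plates were treated 24 h at 37 °C versus DMSO. ATF4 was detected by immunoblotting, with vinculin as reference protein.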

[2] = test system: U2OS; experiment: Upregulation of HMOX1 expression in human U2OS cells at 30 uM incubated for 24 hrs by proteome profiling based analysis; assay type: functional, cell-based
In short: (§2)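 U-2OS seeded at 1 × 10⁶ cells in T75 flasks, treated next day for 24 h at 37 °C versus DMSO. Cells were lysed by freeze–thaw, reduced with TCEP at 55 °C, alkylated with iodoacetamide, acetone-precipitated and trypsin-digested. Peptides were TMT-labelled, split into 10 fractions by high-pH C18, then run on nanoHPLC-MS/MS (orbitrap). Biological triplicates, with pathway over-representation analysis.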

[3] = test system: U2OS; experiment: Effect on EIF2 level in human U2OS cells at 30 uM incubated for 24 hrs by proteome profiling based analysis; assay type: functional, cell-based; in short: as §2
[4] = test system: U2OS; experiment: Upregulation of SLC2A1 expression in human U2OS cells at 10 to 30 uM incubated for 24 hrs by proteome profiling based analysis; assay type: functional, cell-based; details: dose 10-30 µM; in short: as §2
[5] = test system: U2OS; experiment: Effect on mitochondrial dysfunction in human U2OS cells at 30 uM incubated for 24 hrs by pathway over-representation analysis; assay type: functional, cell-based; in short: as §2
[6] = test system: HEK-293T; experiment: Upregulation of HIF1 level in HEK293T cells transfected with HIF1/luc at 30 uM incubated for 24 hrs by Renilla luciferase base assay; assay type: functional, cell-based; details: Homo sapiens
In short: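 HEK293T were co-transfected (Lipofectamine 2000) with a PGK1-HRE-driven destabilized firefly luciferase reporter and constitutive TK-Renilla. Cells were seeded at 2.5 × 10⁴/well, then treated 24 h the next day, with 100 μM CoCl₂ and 10 μM ML228 as controls. Dual-Glo readout: firefly was normalized to Renilla and expressed as fold induction over DMSO.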

[7] = test system: U2OS; experiment: Induction of mitochondrial fragmentation in human U2OS cells assessed as puncta-like staining at 30 to 50 uM incubated for 20 hrs by Mito Tracker Deep Red dye based CPA assay; assay type: functional, cell-based; details: dose 30-50 µM
In short: (§3)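 Cell Painting: U-2OS were seeded at 1600 cells/well, then dosed 4 h later for 20 h at 37 °C against a matched-% DMSO control. Live cells were stained 30 min with 100 nM MitoTracker Deep Red, then fixed in 3.7% formaldehyde and permeabilized with 0.1% Triton X-100. They were co-stained with phalloidin, concanavalin A, Hoechst, WGA and SYTO 14. Imaging was high-content, run as triplicate plates; features are Z-scores versus DMSO median/MAD.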

[8] = test system: U2OS; experiment: Effect on mitochondrial respiration in human U2OS cells assessed as suppression of OCR level at 30 uM measured after 24 hrs by Seahorse analysis relative to control; assay type: functional
In short: (§4)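 Seahorse XFp Mito Stress Test on U-2OS, 2 × 10⁵ cells per well, seeded overnight. Assay medium was pH 7.4 DMEM with 2 mM GlutaMAX, 1 mM pyruvate and 25 mM glucose. For acute runs, compound was injected after 5 baseline reads, then 10 reads. Otherwise cells were pretreated 24 h. Then oligomycin A, FCCP and rotenone/antimycin A were added. OCR/ECAR were background-subtracted and normalized to the last baseline (100%). Mean ± SD, n = 3.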

[9] = test system: U2OS; experiment: Induction of mitochondrial network fragmentation in human U2OS cells incubated for […] by CellLight Mitochondria-GFP assay; assay type: functional, cell-based; details: dose 30.0 µM
In short: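 U-2OS were transduced with CellLight Mitochondria-GFP BacMam 2.0 one day before treatment. 3000 cells/well were seeded in chamber slides. After compound addition, live cells were imaged by confocal microscopy (488/555 nm) continuously over 24 h at 37 °C, 5% CO₂.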

[10] = test system: U2OS; experiment: Effect on mitochondrial respiration in human U2OS cells assessed as suppression of OCR level measured after 24 hrs by Seahorse analysis; assay type: functional, cell-based; in short: as §4
[11] = test system: U2OS; experiment: Effect on glycolysis in human U2OS cells assessed as increase in ECAR level at highest concentration measured after 24 hrs by Seahorse analysis; assay type: functional, cell-based; in short: as §4
[12] = test system: U2OS; experiment: Upregulation of HK2 expression in human U2OS cells at 10 to 30 uM incubated for 24 hrs by proteome profiling based analysis; assay type: functional, cell-based; details: dose 10-30 µM; in short: as §2
[13] = test system: U2OS; experiment: Upregulation of EGLN1 expression in human U2OS cells at 10 to 30 uM incubated for 24 hrs by proteome profiling based analysis; assay type: functional, cell-based; details: dose 10-30 µM; in short: as §2
[14] = test system: U2OS; experiment: Effect on oxidative phosphorylation in human U2OS cells at 30 uM incubated for 24 hrs by pathway over-representation analysis; assay type: functional, cell-based; in short: as §2
[15] = test system: U2OS; experiment: Induction of integrated stress response in human U2OS cells assessed as increase ATF4 mRNA level at 30 uM incubated for 24 hrs by RT-qPCR analysis; assay type: functional, cell-based
In short: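 U-2OS at 1 × 10⁵/well in 6-well plates were grown 24 h to ~80% confluence, then treated 24 h versus DMSO. Total RNA (DNase-treated) was reverse-transcribed and ATF4 measured by SYBR Green qPCR. Expression was calculated by ΔΔCt against GAPDH, with DMSO set to 100%. Mean ± SD, n = 3.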

[16] = test system: U2OS; experiment: Downregulation of MRPs level in human U2OS cells at 30 uM incubated for 24 hrs by proteome profiling based analysis; assay type: functional, cell-based; in short: as §2
[17] = test system: U2OS; experiment: Effect on mitochondrial respiration in human U2OS cells assessed as suppression of OCR level at 10 to 30 uM of acute treatment by Seahorse analysis; assay type: functional, cell-based; details: dose 10-30 µM; in short: as §4
[18] = test system: U2OS; experiment: Induction of integrated stress response in human U2OS cells assessed as increase ATF4 level at 30 uM incubated for 24 hrs by Western blot analysis; assay type: functional, cell-based; in short: as §1
[19] = test system: U2OS; experiment: Effect on glycolysis in human U2OS cells at 30 uM incubated for 24 hrs by pathway over-representation analysis; assay type: functional, cell-based; in short: as §2
[20] = test system: U2OS; experiment: Downregulation of […] level in human U2OS cells at 10 to 30 uM incubated for 24 hrs by proteome profiling based analysis; assay type: functional, cell-based; details: dose 10-30 µM; in short: as §2
[21] = test system: U2OS; experiment: Effect on glycolysis in human U2OS cells assessed as increase in ECAR level at 10 to 30 uM of acute treatment by Seahorse analysis; assay type: functional, cell-based; details: dose 10-30 µM; in short: as §4
[22] = test system: U2OS; experiment: Effect on glucose metabolism in human U2OS cells at 30 uM incubated for 24 hrs by pathway over-representation analysis; assay type: functional, cell-based; in short: as §2
[23] = test system: U2OS; experiment: Induction of oxidative stress in human U2OS cells assessed as increase in mitochondrial superoxide level at 30 uM incubated for 1 hr by MitoSox Red staining based analysis; assay type: functional, cell-based
In short: (§5)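 U-2OS at 15,000/well were preloaded 30 min with 5 μM MitoSOX Red plus Hoechst in plain DMEM. They were then treated 60 min in complete DMEM, fixed in 0.5% paraformaldehyde, and imaged at 10×. Integrated MitoSOX intensity per cell was normalized to DMSO (0%) and 10 μM CDNB (100%). Mean ± SD, n = 3.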

[24] = test system: U2OS; experiment: Effect on mitochondrial membrane potential in human U2OS cells at 30 uM incubated for 24 hrs by TRME staining based analysis; assay type: functional, cell-based
In short: (§6)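 U-2OS (5 × 10³/well) were treated 24 h, then given 20 μM FCCP or 0.5% DMSO controls for 10 min. Cells were stained 30 min at 37 °C with 1 μM TMRE plus Hoechst-33342 in complete DMEM, washed, and imaged live in 0.2% BSA/PBS at 10× (TMRE ex/em 549/575 nm).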

[25] = test system: U2OS; experiment: Inhibition of cell confluence in human U2OS cells at 10 to 50 uM measured after 48 hrs by PI/caspase-3/7 Green dye based analysis; assay type: functional; details: dose 10-50 µM
In short: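 U-2OS at 5000/well were incubated overnight, then given medium with compound or DMSO plus propidium iodide and CellEvent Caspase-3/7 Green. Cells were imaged hourly for 48 h by live-cell imaging. Phase confluence gave growth; red and green object confluence gave PI-positive cells and caspase-3/7 activity.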

[26] = test system: U2OS; experiment: Effect on mitochondrial morphology in human U2OS cells at high concentration incubated for 20 hrs by Mito Tracker Deep Red dye based CPA assay; assay type: functional, cell-based; in short: as §3
[27] = test system: U2OS; experiment: Effect on HIF1 signaling in human U2OS cells at 30 uM incubated for 24 hrs by pathway over-representation analysis; assay type: functional, cell-based; in short: as §2
[28] = test system: U2OS; experiment: Induction of oxidative stress in human U2OS cells assessed as increase in mitochondrial superoxide level at 10 uM incubated for 1 hr by MitoSox Red staining based analysis; assay type: functional, cell-based; in short: as §5
[29] = test system: U2OS; experiment: Effect on HIF1 signaling in human U2OS cells incubated for 24 hrs by pathway over-representation analysis; assay type: functional, cell-based; in short: as §2
[30] = test system: U2OS; experiment: Effect on mitochondrial respiration in human U2OS cells assessed as suppression of OCR level at 10 to 30 uM measured after 24 hrs by Seahorse analysis; assay type: functional, cell-based; details: dose 10-30 µM; in short: as §4
[31] = test system: U2OS; experiment: Effect on mitochondrial membrane potential in human U2OS cells at 10 uM incubated for 24 hrs by TRME staining based analysis; assay type: functional, cell-based; in short: as §6
[32] = test system: U2OS; experiment: Induction of mitochondrial fragmentation in human U2OS cells assessed as puncta-like staining at 10 uM incubated for 20 hrs by Mito Tracker Deep Red dye based CPA assay; assay type: functional, cell-based; in short: as §3

## CC(=O)N(O)CCCCCNC(=O)CCC(=O)N(O)CCCCCNC(=O)CCC(=O)N(O)CCCCCN
[1]
  Activity: inactive

## Cc1cc(C2CCCCC2)n(O)c(=O)c1 [CICLOPIROX]
[2]
  Activity: Active
[3]
  Activity: Active
[4]
  Activity: Active
[5]
  Activity: Active
[6]
  Activity: Active
[7]
  Activity: Active
[8]
  Activity: ~100%
[9]
  Activity: Dose-Dependent Effect
[10]
  Activity: Dose-Dependent Effect
[11]
  Activity: Active
[12]
  Activity: Active
[13]
  Activity: Active
[14]
  Activity: Active
[15]
  Activity: Active
[16]
  Activity: Active
[17]
  Activity: inactive
[18]
  Activity: Active
[19]
  Activity: Active
[20]
  Activity: Active
[21]
  Activity: inactive
[22]
  Activity: Active
[23]
  Activity: Active
[24]
  Activity: inactive
[25]
  inhibition: inactive
[26]
  Activity: Active
[27]
  Activity: Active

## COc1cc(OC)c2c(c1Cl)OC1(CCC3(CC1C)OCCc1c3c3cc(C)ccc3n1Cc1ccccc1)C2=O (stereo not given)
[28]
  Activity: Active
[5]
  Activity: Active
[29]
  Activity: inactive
[11]
  Activity: Active
[14]
  Activity: Active
[15]
  Activity: Active
[17]
  Activity: inactive
[18]
  Activity: Active
[30]
  Activity: Active
[21]
  Activity: inactive
[31]
  Activity: inactive
[25]
  inhibition: inactive
[32]
  Activity: Active
